We go through six compounds from ChEMBL document CHEMBL5131404, “Lipophilic quinolone derivatives: Synthesis and in vitro antibacterial evaluation” (2022).

≈ marks a conversion by molar mass, not a printed value.

Common to all, as to assay type: functional
For assay [1], the system named is Neisseria gonorrhoeae. The assay is described as follows: Antibacterial activity against Neisseria gonorrhoeae ATCC 19424. Summed up: (§1)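 Agar dilution MIC. Strains were cultured on GC agar with 2% v/v Vitox and 1% haemoglobin. Suspensions of 10^5 CFU/mL were spotted in duplicate onto the same supplemented GC agar containing various compound concentrations, then incubated 24-48 h at 37°C in 5% CO2. The MIC is the lowest concentration inhibiting growth, from at least three independent experiments.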

Assay [2] concerns Pseudomonas aeruginosa. Put plainly: Antibacterial activity against Pseudomonas aeruginosa ATCC 27853. Summed up:
(§2)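 Broth microdilution MIC following CLSI guidelines. Strains were grown on Mueller-Hinton agar beforehand. The MIC is the lowest compound concentration that inhibits bacterial growth, determined at least three times in independent experiments.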

The subject of assay [3] is Acinetobacter baumannii. Put plainly: Antibacterial activity against Acinetobacter baumannii 140. A digest of the protocol:
as §2

For assay [4], the system named is Escherichia coli. The assay is described as follows: Antibacterial activity against Escherichia coli ATCC 35218. A digest of the protocol: as §2
Assay [5] relates to Streptococcus pneumoniae. Put plainly: Antibacterial activity against Streptococcus pneumoniae ATCC 49169. Summed up:
as §2

Assay [6] relates to Staphylococcus aureus. Put plainly: Antibacterial activity against Staphylococcus aureus ATCC 29213. A digest of the protocol:
as §2

For assay [7], the system named is Acinetobacter baumannii. The assay is described as follows: Antibacterial activity against Acinetobacter baumannii ATCC 19606. A digest of the protocol: as §2
Assay [8] deals with Staphylococcus aureus. Put plainly: Antibacterial activity against methicillin-resistant Staphylococcus aureus 197. A digest of the protocol: (§3)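 Strains grown on Mueller-Hinton agar. MIC by broth microdilution following CLSI guidelines, taken as the lowest concentration inhibiting bacterial growth. Determined at least three times in independent experiments.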
Assay [9] has as its system Escherichia coli. Put plainly: Antibacterial activity against Escherichia coli 202. A digest of the protocol: as §2
The subject of assay [10] is Pseudomonas aeruginosa. Put plainly: Antibacterial activity against Pseudomonas aeruginosa 142. A digest of the protocol: as §2
The test system of assay [11] is Staphylococcus aureus. The assay is described as follows: Antibacterial activity against methicillin-resistant Staphylococcus aureus 196. A digest of the protocol: as §3
Assay [12] relates to Escherichia coli. Put plainly: Antibacterial activity against Escherichia coli 203. Summed up: as §2
For assay [13], the system named is Pseudomonas aeruginosa. Put plainly: Antibacterial activity against Pseudomonas aeruginosa 143. A digest of the protocol: as §2
For assay [14], the system named is Acinetobacter baumannii. The assay is described as follows: Antibacterial activity against Acinetobacter baumannii 139. Summed up: as §2
For assay [15], the system named is Neisseria gonorrhoeae. The assay is described as follows: Antibacterial activity against Neisseria gonorrhoeae WHO A. Summed up: as §1
Assay [16] has as its system Neisseria gonorrhoeae. Put plainly: Antibacterial activity against Neisseria gonorrhoeae WHO C. A digest of the protocol:
as §1

In assay [17] the test system is Neisseria gonorrhoeae. The assay is described as follows: Antibacterial activity against Neisseria gonorrhoeae WHO K. A digest of the protocol: as §1
Assay [18] relates to Neisseria gonorrhoeae. The assay is described as follows: Antibacterial activity against Neisseria gonorrhoeae WHO M. A digest of the protocol: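 Agar dilution on GC agar base with 2% v/v Vitox and 1% haemoglobin containing graded compound concentrations. Suspensions at 10^5 CFU/mL spotted in duplicate. Incubation 24-48h, 37°C, 5% CO2. MIC taken as the lowest concentration inhibiting growth, determined at least three times in independent experiments.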

Assay [19] relates to Neisseria gonorrhoeae. The assay is described as follows: Antibacterial activity against Neisseria gonorrhoeae WHO Q. A digest of the protocol:
as §1

In assay [20] the test system is Neisseria gonorrhoeae. Put plainly: Antibacterial activity against Neisseria gonorrhoeae WHO G. A digest of the protocol:
as §1

Assay [21] relates to Neisseria gonorrhoeae. The assay is described as follows: Antibacterial activity against Neisseria gonorrhoeae Barla194. A digest of the protocol: as §1
The subject of assay [22] is Neisseria gonorrhoeae. Put plainly: Antibacterial activity against Neisseria gonorrhoeae WHO B. Summed up:
as §1

The subject of assay [23] is Neisseria gonorrhoeae. Put plainly: Antibacterial activity against Neisseria gonorrhoeae WHO Z. Summed up:
as §1

For assay [24], the system named is Neisseria gonorrhoeae. The assay is described as follows: Antibacterial activity against Neisseria gonorrhoeae WHO O. Summed up: as §1
The subject of assay [25] is Neisseria gonorrhoeae. Put plainly: Antibacterial activity against Neisseria gonorrhoeae WHO E. Summed up: as §1

The term MIC denotes the lowest concentration found to suppress growth. High values mean weaker potency, low ones greater potency. `CCCCCCCCCN1CCN(c2c(F)cc3c(=O)c(C(=O)O)cn(C4CC4)c3c2OC)CC1`: the MIC in assay [1] is 0.25 µg/mL (≈ 0.513 µM); in assay [2] it was greater than 64 µg/mL; in assay [3] it was 64 µg/mL (≈ 131 µM); in assay [4], 8 µg/mL (≈ 16.4 µM); in assay [5], 2 µg/mL (≈ 4.1 µM); in [6], 8 µg/mL (≈ 16.4 µM). The MIC in assay [7] is 64 µg/mL (≈ 131 µM); in [8] it was greater than 64 µg/mL; in assay [9] it was 8 µg/mL (≈ 16.4 µM); in [10], no less than 64 µg/mL; in [11] it was no less than 64 µg/mL; in [12] it was greater than 64 µg/mL. Also, the MIC in assay [13] is no less than 64 µg/mL; in assay [14], 64 µg/mL (≈ 131 µM).

On to `CCCCCCCCCCN1CCN(c2c(F)cc3c(=O)c(C(=O)O)cn(C4CC4)c3c2OC)CC1`, for which the MIC in [15] is 0.5 µg/mL (≈ 0.997 µM); in assay [1], 0.12 µg/mL (≈ 0.239 µM); in [16], 1 µg/mL (≈ 1.99 µM); in assay [17], 256 µg/mL (≈ 510 µM); in assay [2] it was greater than 64 µg/mL; in [18], no less than 64 µg/mL. For the same compound, the MIC in [19] is 2 µg/mL (≈ 3.99 µM); in assay [20], 8 µg/mL (≈ 15.9 µM); in assay [21], 256 µg/mL (≈ 510 µM); in [3] it was 64 µg/mL (≈ 128 µM); in assay [4], no less than 32 µg/mL; in assay [5], greater than 64 µg/mL. The MIC in assay [6] was 32 µg/mL (≈ 63.8 µM); in [7], 64 µg/mL (≈ 128 µM); in [22], 1 µg/mL (≈ 1.99 µM); in [8] it was greater than 64 µg/mL; in assay [9], no less than 64 µg/mL; in assay [23], no less than 64 µg/mL. The MIC is greater than 64 µg/mL in assay [10]; no less than 64 µg/mL in [11]; greater than 64 µg/mL in assay [12]; greater than 64 µg/mL in assay [13]; no less than 64 µg/mL in assay [14]; 1 µg/mL (≈ 1.99 µM) in assay [24]. In addition, the MIC in assay [25] is 0.25 µg/mL (≈ 0.498 µM).

As for `CCOCCOCCN1CCN(c2c(F)cc3c(=O)c(C(=O)O)cn(C4CC4)c3c2OC)CC1`, the MIC is 2 µg/mL (≈ 4.19 µM) in [1], 0.5 µg/mL (≈ 1.05 µM) in assay [4], 1 µg/mL (≈ 2.09 µM) in [5] and 0.5 µg/mL (≈ 1.05 µM) in assay [6].

As for `CCCCCCCCCCCN1CCN(c2c(F)cc3c(=O)c(C(=O)O)cn(C4CC4)c3c2OC)CC1`, the MIC in assay [1] is 0.5 µg/mL (≈ 0.97 µM); in assay [2] it was greater than 64 µg/mL; in assay [3], 64 µg/mL (≈ 124 µM); in [4], 16 µg/mL (≈ 31 µM); in assay [5] it was 8 µg/mL (≈ 15.5 µM); in assay [6], 32 µg/mL (≈ 62.1 µM). Further, the MIC in assay [7] is 64 µg/mL (≈ 124 µM); in assay [8] it was no less than 64 µg/mL; in assay [9] it was no less than 64 µg/mL; in assay [10], greater than 64 µg/mL; in assay [11], 64 µg/mL (≈ 124 µM); in assay [12], greater than 64 µg/mL. For the same compound, the MIC in assay [13] was greater than 64 µg/mL; in assay [14] it was no less than 64 µg/mL.

Turning to `O=C(O)c1cn(C2CC2)c2cc(N3CCNCC3)c(F)cc2c1=O` [CIPROFLOXACIN], the MIC in assay [15] is 0.002 µg/mL (≈ 0.00604 µM); in assay [1] it was 0.004 µg/mL (≈ 0.0121 µM); in [16], 0.004 µg/mL (≈ 0.0121 µM); in assay [17], no less than 32 µg/mL; in assay [18] it was 2 µg/mL (≈ 6.04 µM); in assay [19], 0.008 µg/mL (≈ 0.0241 µM). Also, the MIC in [20] is 0.125 µg/mL (≈ 0.377 µM); in [21] it was 32 µg/mL (≈ 96.6 µM); in assay [3], greater than 32 µg/mL; in assay [6] it was 0.25 µg/mL (≈ 0.754 µM); in [7] it was 0.5 µg/mL (≈ 1.51 µM); in assay [22], 0.008 µg/mL (≈ 0.0241 µM). Moreover, the MIC in [8], in assay [23], in assay [10], in assay [11], in assay [12] and in assay [13] was greater than 32 µg/mL each time. Moreover, the MIC was greater than 32 µg/mL in assay [14], 0.004 µg/mL (≈ 0.0121 µM) in assay [24] and 0.002 µg/mL (≈ 0.00604 µM) in assay [25].

For `COc1c(N2C[C@@H]3CCCN[C@@H]3C2)c(F)cc2c(=O)c(C(=O)O)cn(C3CC3)c12` [MOXIFLOXACIN], the MIC turned out to be 0.004 µg/mL (≈ 0.00996 µM) in assay [15]; 0.06 µg/mL (≈ 0.149 µM) in assay [1]; 0.016 µg/mL (≈ 0.0399 µM) in [16]; 2 µg/mL (≈ 4.98 µM) in assay [17]; 1 µg/mL (≈ 2.49 µM) in assay [2]; 2 µg/mL (≈ 4.98 µM) in assay [18]. Further, the MIC in assay [19] stood at 0.016 µg/mL (≈ 0.0399 µM); in [20], 0.03 µg/mL (≈ 0.0747 µM); in [21] it was 16 µg/mL (≈ 39.9 µM); in assay [3] it was 4 µg/mL (≈ 9.96 µM); in assay [5] it was 0.06 µg/mL (≈ 0.149 µM); in [6] it was 0.06 µg/mL (≈ 0.149 µM). Also, the MIC in [7] amounted to 0.25 µg/mL (≈ 0.623 µM); in [22], 0.008 µg/mL (≈ 0.0199 µM); in [8] it was 1 µg/mL (≈ 2.49 µM); in assay [9] it was 0.5 µg/mL (≈ 1.25 µM); in assay [23], 2 µg/mL (≈ 4.98 µM); in assay [10], 8 µg/mL (≈ 19.9 µM). The MIC in [11] was determined as 0.5 µg/mL (≈ 1.25 µM); in assay [13] it was 16 µg/mL (≈ 39.9 µM); in assay [14] it was 2 µg/mL (≈ 4.98 µM); in assay [24], 0.016 µg/mL (≈ 0.0399 µM); in assay [25], 0.004 µg/mL (≈ 0.00996 µM).
